According to ChEMBL document CHEMBL1671695, “Specificity of induction of the vanA and vanB operons in vancomycin-resistant enterococci by telavancin” (Antimicrob Agents Chemother, 2010):
Values after ≈ are worked out from the molar mass of the structure shown. Active and inactive are the calls of the source. The rule behind the calls is not given here.

Tests used:
Enterococcus faecalis [1] = assay: Induction of VanA activity in Enterococcus faecalis ATCC 51299 expressing Van B gene assessed as UDP-MurNAc-tetrapeptide profile at 3 ug/ml […]; format: functional
Procedure, shortened: (§1)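 Ramoplanin (3 μg/ml) was then added for 15 min. Cytoplasmic precursors were extracted with 8% trichloroacetic acid (15 min, 4°C), desalted and run on HPLC. Each precursor is given as % of total late precursors (tetrapeptide, pentapeptide, pentadepsipeptide) from integrated peak areas.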

[2] = biological target: T1, D-alanyl-D-alanine dipeptidase (Enterococcus faecium, UniProt Q06241); assay: Inhibition of D,D-dipeptidase activity Van X in Enterococcus faecium ATCC 51559 using D-alanyl-(R)-phenylthioglycine substrate
T1 sequence (Q06241 whole entry): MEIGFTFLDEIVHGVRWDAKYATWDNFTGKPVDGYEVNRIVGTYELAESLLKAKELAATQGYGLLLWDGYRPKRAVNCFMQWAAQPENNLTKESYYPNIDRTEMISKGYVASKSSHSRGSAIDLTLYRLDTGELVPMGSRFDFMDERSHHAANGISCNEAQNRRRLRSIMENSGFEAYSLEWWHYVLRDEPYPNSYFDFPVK
Procedure, shortened: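 Continuous DTNB-coupled VanX assay on soluble extract (100 mM Tris pH 7.5, 412 nm, 22°C). d-Alanyl-(R)-phenylthioglycine was 0.125–0.75 mM and the phosphonamidate inhibitor N-[(1-aminoethyl)hydroxyphosphinyl]-d-alanine 25–324 μM. Ki came from fitting initial rates to a competitive inhibition model.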

Enterococcus faecalis [3] = assay: Induction of VanX activity in Enterococcus faecalis ATCC 51575 expressing Van B gene assessed as UDP-MurNAc-depsipeptide profile at 16 ug/ml […]; format: functional; procedure, shortened: as §1
Enterococcus faecalis [4] = assay: Induction of VanA activity in vancomycin susceptible Enterococcus faecalis BM4110 assessed as UDP-MurNAc-pentapeptide profile at 1 ug/ml […]; format: functional; procedure, shortened: as §1
Enterococcus faecalis [5] = assay: Antimicrobial activity against streptomycin-resistant, vancomycin-susceptible Enterococcus faecalis BM4110 by broth microdilution method; format: functional
Procedure, shortened: (§2)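 Broth microdilution MIC per CLSI-approved methods; strains maintained on tryptic soy agar with 5% sheep blood at 37°C.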

Enterococcus faecalis [6] = assay: Induction of VanA activity in Enterococcus faecalis ATCC 51575 expressing Van B gene assessed as UDP-MurNAc-pentapeptide profile at 16 ug/ml […]; format: functional; procedure, shortened: as §1
Enterococcus faecium [7] = assay: Induction of VanA activity in Enterococcus faecium ATCC 51559 expressing Van A gene assessed as UDP-MurNAc-tetrapeptide profile at 64 ug/ml […]; format: functional; procedure, shortened: as §1
Enterococcus faecalis [8] = assay: Induction of VanX activity in Enterococcus faecalis ATCC 51299 expressing Van B gene assessed as UDP-MurNAc-depsipeptide profile at 3 ug/ml […]; format: functional; procedure, shortened: as §1
Enterococcus faecalis [9] = assay: Induction of VanX activity in Enterococcus faecalis ATCC 51299 expressing Van B gene by high-performance liquid chromatography; format: functional, organism-based
Enterococcus faecalis [10] = assay: Antimicrobial activity against Enterococcus faecalis ATCC 51299 by broth microdilution method; format: functional; procedure, shortened: as §2
Enterococcus faecalis [11] = assay: Induction of VanA activity in vancomycin susceptible Enterococcus faecalis BM4110 harboring Van A gene assessed as UDP-MurNAc-tetrapeptide profile at 64 ug/ml […]; format: functional; procedure, shortened: as §1
Enterococcus faecalis [12] = assay: Induction of VanA activity in Enterococcus faecalis ATCC 51299 expressing Van B gene assessed as UDP-MurNAc-pentapeptide profile at 3 ug/ml […]; format: functional; procedure, shortened: as §1
Enterococcus faecalis [13] = assay: Induction of VanX activity in vancomycin susceptible Enterococcus faecalis BM4110 harboring Van A gene assessed as UDP-MurNAc-depsipeptide profile at 64 ug/ml […]; format: functional; procedure, shortened: as §1
Enterococcus faecium [14] = assay: Induction of VanX activity in Enterococcus faecium ATCC 51559 expressing Van A gene by high-performance liquid chromatography; format: functional, organism-based
Enterococcus faecalis [15] = assay: Induction of VanX activity in Enterococcus faecalis ATCC 51575 expressing Van B gene by high-performance liquid chromatography; format: functional, organism-based
Enterococcus faecalis [16] = assay: Induction of VanA activity in Enterococcus faecalis ATCC 51575 expressing Van B gene assessed as UDP-MurNAc-tetrapeptide profile at 16 ug/ml […]; format: functional; procedure, shortened: as §1
Enterococcus faecalis [17] = assay: Induction of VanX activity in Enterococcus faecalis BM4110 expressing Van A gene by high-performance liquid chromatography; format: functional, organism-based
Enterococcus faecalis [18] = assay: Antimicrobial activity against Enterococcus faecalis BM4110 expressing VanA and harboring transposon tn1546 by broth microdilution method; format: functional; procedure, shortened: as §2
Enterococcus faecium [19] = assay: Induction of VanX activity in Enterococcus faecium ATCC 51559 expressing Van A gene assessed as UDP-MurNAc-depsipeptide profile at 64 ug/ml […]; format: functional; procedure, shortened: as §1
Enterococcus faecalis [20] = assay: Antimicrobial activity against Enterococcus faecalis ATCC 51575 by broth microdilution method; format: functional
Procedure, shortened: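 Strains were grown on TSA with 5% sheep blood at 37°C. MIC was determined by broth microdilution following CLSI methods.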

Enterococcus faecalis [21] = assay: Induction of VanA activity in vancomycin susceptible Enterococcus faecalis BM4110 assessed as UDP-MurNAc-pentapeptide profile at 0.1 ug/ml […]; format: functional
Procedure, shortened: (§3)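 Ramoplanin (3 μg/ml) was then added for 15 min. Cytoplasmic precursors were extracted with 8% TCA (15 min, 4°C), desalted and analysed by HPLC. Each precursor (tetrapeptide, pentapeptide, pentadepsipeptide) is expressed as a percentage of total late precursors from integrated peak areas.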

Enterococcus faecalis [22] = assay: Induction of VanX activity in Enterococcus faecalis ATCC 51299 expressing Van B gene at 0.3 times MIC by high-performance liquid chromatography; format: functional, organism-based
Enterococcus faecium [23] = assay: Induction of VanA activity in Enterococcus faecium ATCC 51559 expressing Van A gene assessed as UDP-MurNAc-pentapeptide profile at 4 ug/ml […]; format: functional; procedure, shortened: as §3
Enterococcus faecalis [24] = assay: Induction of VanA activity in vancomycin susceptible Enterococcus faecalis BM4110 harboring Van A gene assessed as UDP-MurNAc-tetrapeptide profile at 4 ug/ml […]; format: functional; procedure, shortened: as §1
Enterococcus faecalis [25] = assay: Induction of D,D-dipeptidase activity in Enterococcus faecalis BM4110 expressing VanA and harboring transposon tn1546 at 0.4 times MIC by Western blotting relative to uninduced control; format: functional
Enterococcus faecium [26] = assay: Induction of VanX activity in Enterococcus faecium ATCC 51559 expressing Van A gene assessed as UDP-MurNAc-depsipeptide profile at 4 ug/ml […]; format: functional; procedure, shortened: as §3
Enterococcus faecalis [27] = assay: Induction of VanA activity in Enterococcus faecalis ATCC 51299 expressing Van B gene assessed as UDP-MurNAc-pentapeptide profile at 0.1 ug/ml […]; format: functional; procedure, shortened: as §3
Enterococcus faecalis [28] = assay: Induction of VanX activity in Enterococcus faecalis ATCC 51575 expressing Van B gene at 0.3 times MIC by high-performance liquid chromatography; format: functional, organism-based
Enterococcus faecium [29] = assay: Antimicrobial activity against Enterococcus faecium ATCC 51559 by broth microdilution method; format: functional; procedure, shortened: as §2
Enterococcus faecalis [30] = assay: Induction of VanA activity in Enterococcus faecalis ATCC 51575 expressing Van B gene assessed as UDP-MurNAc-pentapeptide profile at 0.1 ug/ml […]; format: functional
Enterococcus faecalis [31] = assay: Induction of VanX activity in vancomycin susceptible Enterococcus faecalis BM4110 harboring Van A gene assessed as UDP-MurNAc-depsipeptide profile at 4 ug/ml […]; format: functional; procedure, shortened: as §1
Enterococcus faecalis [32] = assay: Induction of VanX activity in Enterococcus faecalis BM4110 expressing VanA and harboring transposon tn1546 at 0.4 times MIC by Western blotting relative to uninduced control; format: functional
Procedure, shortened: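 Cells grown in BHI at 37°C with telavancin, harvested and treated with mutanolysin, then sonicated. Soluble extract (35 ng protein) was run on a 4–12% polyacrylamide gel and transferred to PVDF. Blot probed with affinity-purified polyclonal anti-VanX (1/5,000), then IRDye 800CW goat anti-rabbit IgG (1/10,000), with infrared fluorescence detection. VanX amount expressed relative to basal level without antibiotic.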

Enterococcus faecium [33] = assay: Induction of VanA activity in Enterococcus faecium ATCC 51559 expressing Van A gene assessed as UDP-MurNAc-tetrapeptide profile at 4 ug/ml […]; format: functional; procedure, shortened: as §3

Q: With CN[C@H](CC(C)C)C(=O)N[C@H]1C(=O)N[C@@H](CC(N)=O)C(=O)N[C@H]2C(=O)N[C@H]3C(=O)N[C@H](C(=O)N[C@H](C(=O)O)c4cc(O)cc(O)c4-c4cc3ccc4O)[C@H](O)c3ccc(c(Cl)c3)Oc3cc2cc(c3O[C@@H]2O[C@H](CO)[C@@H](O)[C@H](O)[C@H]2O[C@H]2C[C@](C)(N)[C@H](O)[C@H](C)O2)Oc2ccc(cc2Cl)[C@H]1O [VANCOMYCIN] as the molecule, how does the Activity (Enterococcus faecalis [1]) read?
A: 6%

Q: And the Ki [2]?
A: 62 µM

Q: What about the Activity (Enterococcus faecalis [3]) of the same molecule?
A: 86%

Q: What about the Activity (Enterococcus faecalis [4]) of the same molecule?
A: 100%

Q: And the MIC (Enterococcus faecalis [5])?
A: 2 µg/mL (≈ 1.38 µM)

Q: What about the Activity (Enterococcus faecalis [6]) of the same molecule?
A: 10%

Q: And the Activity (Enterococcus faecium [7])?
A: 41%

Q: What about the Activity (Enterococcus faecalis [8]) of the same molecule?
A: 75%

Q: What about the Activity (Enterococcus faecalis [9]) of the same molecule?
A: Active

Q: What about the MIC (Enterococcus faecalis [10]) of the same molecule?
A: 16 µg/mL (≈ 11 µM)

Q: And the Activity (Enterococcus faecalis [11])?
A: 27%

Q: And the Activity (Enterococcus faecalis [12])?
A: 19%

Q: What about the Activity (Enterococcus faecalis [13]) of the same molecule?
A: 73%

Q: And the Activity (Enterococcus faecium [14])?
A: Dose-dependent effect

Q: And the Activity (Enterococcus faecalis [15])?
A: Active

Q: What about the Activity (Enterococcus faecalis [16]) of the same molecule?
A: 4%

Q: And the Activity (Enterococcus faecalis [17])?
A: Dose-dependent effect

Q: What about the MIC (Enterococcus faecalis [18]) of the same molecule?
A: 1020 µg/mL (≈ 707 µM)

Q: And the Activity (Enterococcus faecium [19])?
A: 59%

Q: And the MIC (Enterococcus faecalis [20])?
A: 256 µg/mL (≈ 177 µM)

Q: For CCCCCCCCCCNCCN[C@@]1(C)C[C@H](O[C@H]2[C@H](Oc3c4cc5cc3Oc3ccc(cc3Cl)[C@@H](O)[C@@H](NC(=O)[C@@H](CC(C)C)NC)C(=O)N[C@@H](CC(N)=O)C(=O)N[C@H]5C(=O)N[C@H]3C(=O)N[C@H](C(=O)N[C@H](C(=O)O)c5cc(O)c(CNCP(=O)(O)O)c(O)c5-c5cc3ccc5O)[C@H](O)c3ccc(c(Cl)c3)O4)O[C@H](CO)[C@@H](O)[C@@H]2O)O[C@@H](C)[C@H]1O [TELAVANCIN], which Activity (Enterococcus faecalis [21]) is on record?
A: 100%

Q: What about the Activity (Enterococcus faecalis [22]) of the same molecule?
A: inactive

Q: And the Activity (Enterococcus faecium [23])?
A: 8%

Q: And the MIC (Enterococcus faecalis [5])?
A: 1 µg/mL (≈ 0.57 µM)

Q: What about the MIC (Enterococcus faecalis [10]) of the same molecule?
A: 1 µg/mL (≈ 0.57 µM)

Q: What about the Activity (Enterococcus faecalis [24]) of the same molecule?
A: 26%

Q: And the “fold change (FC)” value (Enterococcus faecalis [25])?
A: 6

Q: And the Activity (Enterococcus faecium [26])?
A: 52%

Q: What about the Activity (Enterococcus faecalis [27]) of the same molecule?
A: 100%

Q: What about the Activity (Enterococcus faecalis [28]) of the same molecule?
A: inactive

Q: And the MIC (Enterococcus faecium [29])?
A: 8 µg/mL (≈ 4.56 µM)

Q: What about the Activity (Enterococcus faecalis [30]) of the same molecule?
A: 100%

Q: What about the Activity (Enterococcus faecalis [31]) of the same molecule?
A: 74%

Q: What about the MIC (Enterococcus faecalis [18]) of the same molecule?
A: 8 µg/mL (≈ 4.56 µM)

Q: What about the “fold change (FC)” value (Enterococcus faecalis [32]) of the same molecule?
A: 4

Q: What about the Activity (Enterococcus faecium [33]) of the same molecule?
A: 40%

Q: And the MIC (Enterococcus faecalis [20])?
A: 0.5 µg/mL (≈ 0.285 µM)
